Shown are actives, neighbours in structure and some others; about 1.5% of the full set was active somewhere.
Jurkat NFkB inh = inhibitors of the PMA/ionomycin-induced NF-kB reporter in Jurkat cells; PMA/ionomycin-induced NF-kB luciferase reporter, luminescence; inhibition, % at 4 µM; 330,000 tested, 0.53% active; in the data active = inhibition above about 50%
NR2E3 ag-1 = activates human NR2E3 receptor; 360,000 tested, 0.35% active; inhibition of corepressor binding, % at 3.98 µM; AID 602229; Q9Y5X4; CHO-S Gal4-NCOR/VP16-NR2E3 two-hybrid, luciferase;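 active = inhibition above the mean of all tested compounds plus 3 SD, cut at about 70% in these data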;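 note: 0% = DMSO with NR2E3 transfected cells and 100% = cells lacking NR2E3 construct; higher means lower luciferase signal from less NR2E3 corepressor binding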
697 NFkB inh = lowers PMA/ionomycin-induced NF-kB signal in 697 B cells. 697 B-cell NF-kB luciferase reporter, 16 h. inhibition, % at 4 µM. 330,000 tested, 0.33% active. AID 435022; in the data active = inhibition above about 35%
NR2E3 ag-2 = agonists of human nuclear receptor NR2E3; GST-NR2E3/biotin-RetCOR TR-FRET, 1536-well; inhibition of corepressor binding, % at 4.78 µM; 320,000 tested, 0.12% active; AID 2300;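 active = percent inhibition above the cutoff of mean plus 3 SD of all tested compounds, set per screening campaign, cut at about 20% in these data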;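 note: 0% = DMSO wells and 100% = biotin wells as full block of FRET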
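Format: 1536-well format; test system: GST-NR2E3 and biotin-RetCOR proteins; read-out basis: percent inhibition of TR-FRET ratio; timing: 5 h incubation at 4 °C; detection: time-resolved FRET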
GASC-1 inh = blocks human GASC-1 demethylase activity; Q9H3R0; GST-JMJD2C(1-420) H3K9me3 demethylation, DELFIA europium; inhibition, % at 2.35 µM; 330,000 tested, 0.069% active;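 active = more than half of a compound's replicate wells show inhibition beyond 50%, single wells judged on their own value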;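 note: signal counts dimethyl H3K9 product captured on neutravidin plate; 0% = median of DMSO wells and 100% = 0.3 times that DMSO median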
Target sequence (Q9H3R0 1-420 limits assumed): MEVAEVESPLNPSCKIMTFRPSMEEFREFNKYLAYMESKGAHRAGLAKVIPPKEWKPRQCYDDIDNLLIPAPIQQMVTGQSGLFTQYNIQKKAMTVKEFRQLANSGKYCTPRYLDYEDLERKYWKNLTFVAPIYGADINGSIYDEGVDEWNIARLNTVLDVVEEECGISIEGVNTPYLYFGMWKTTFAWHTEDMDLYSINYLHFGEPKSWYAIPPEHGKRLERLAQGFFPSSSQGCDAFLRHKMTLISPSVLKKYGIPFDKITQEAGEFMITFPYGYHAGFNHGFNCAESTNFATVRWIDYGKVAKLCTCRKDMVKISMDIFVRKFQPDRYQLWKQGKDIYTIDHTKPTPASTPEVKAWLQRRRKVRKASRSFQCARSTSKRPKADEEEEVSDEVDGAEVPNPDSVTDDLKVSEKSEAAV
GalR3 antag = human GalR3 antagonism; AID 651719; HEK293 GalR3-CNG cAMP membrane potential fluorescence; galR3 body fused to GalR1 C-terminus; O60755; inhibition, % at 3 µM; 360,000 tested, 0.44% active;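 active = inhibition above the screen-wide average plus 3 SD, cut at about 13% in these data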;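 note: forskolin and galanin both at EC90 stimulate the cells; cAMP rise reported by CNG channel membrane potential dye signal; 0% = forskolin plus galanin with DMSO and 100% = forskolin alone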
Jurkat NFkB conf = inhibitors of the PMA/ionomycin-induced NF-kB reporter in Jurkat cells, retest. shares compounds with Jurkat NFkB inh. Jurkat NF-kB luciferase, 16 h. 2,700 tested, 27% active. inhibition, % at 4 µM;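 active = inhibition reaching about 45% at 4 µM in either replicate, limit read from the data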;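 note: plate controls were PMA/ionomycin stimulated DMSO wells for no effect and unstimulated DMSO wells for full effect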
697 NFkB conf = lowers PMA/ionomycin-induced NF-kB signal in 697 B cells; 2,000 tested, 35% active; 697 B-cell NF-kB luciferase, 16 h; AID 449746; shares compounds with 697 NFkB inh; inhibition, % at 4 µM; in the data active = inhibition mostly above about 28%, no sharp cut-off; inactive = mostly below about 22%
Starred values were filed as active, the others as inactive.

Results for O=C(Nc1nc2ccccc2[nH]1)Nc1ccccc1F ?
Jurkat NFkB inh: -134; NR2E3 ag-1: -121; 697 NFkB inh: -201; NR2E3 ag-2: 2; GASC-1 inh: -8; GalR3 antag: -1

Results for CN1/C(=C\C(=O)c2cccc([N+](=O)[O-])c2)Sc2ccccc21 ?
Jurkat NFkB inh: -175; NR2E3 ag-1: -112; 697 NFkB inh: -101; NR2E3 ag-2: 5; GASC-1 inh: -17; GalR3 antag: -9; Jurkat NFkB conf: -1

Results for Cc1nc2cc(NC(=O)Nc3cccc([N+](=O)[O-])c3)ccc2n1C ?
Jurkat NFkB inh: -166; NR2E3 ag-1: -102; 697 NFkB inh: -216; NR2E3 ag-2: 4; GASC-1 inh: -47; GalR3 antag: -8; Jurkat NFkB conf: -118

What do the screens show for `COC(=O)Nc1nnc(-c2ccccc2Cl)s1`?
Jurkat NFkB inh: -26; NR2E3 ag-1: -127; 697 NFkB inh: -85; NR2E3 ag-2: 3; GASC-1 inh: 4; GalR3 antag: -2

What do the screens show for `COc1ccc(/C(C)=N/Nc2nc3ccccc3n3cnnc23)cc1OC`?
Jurkat NFkB inh: -8; 697 NFkB inh: -13; NR2E3 ag-2: 3; GASC-1 inh: -5; GalR3 antag: -7

How did O=C(Nc1ccc(Cl)cc1)Nc1cccc(C(=O)O)c1 do in these assays?
Jurkat NFkB inh: 76*; NR2E3 ag-1: -205; 697 NFkB inh: 53*; NR2E3 ag-2: 5; GASC-1 inh: 19; GalR3 antag: -1; Jurkat NFkB conf: 44; 697 NFkB conf: 32*

How did O=C(O)c1ccc(N/N=C/c2ccncc2)cc1 do in these assays?
Jurkat NFkB inh: -9; NR2E3 ag-1: -39; 697 NFkB inh: -43; NR2E3 ag-2: -2; GASC-1 inh: -4; GalR3 antag: -10

What do the screens show for `Cc1ccc(C(=O)NNC(=O)c2cccc(S(=O)(=O)N3CCN(c4ccccc4)CC3)c2)cc1`?
Jurkat NFkB inh: -5; NR2E3 ag-1: -19; 697 NFkB inh: 6; NR2E3 ag-2: -3; GASC-1 inh: 6; GalR3 antag: -5

What do the screens show for `COCCn1c(C)cc(C2=NNC(=NC3CC3)SC2)c1C`?
Jurkat NFkB inh: 75*; NR2E3 ag-1: 92*; 697 NFkB inh: 68*; NR2E3 ag-2: -4; GASC-1 inh: 9; GalR3 antag: -6; Jurkat NFkB conf: 94*; 697 NFkB conf: 65*

What do the screens show for `CC1=C(C(=O)N(C)C)CC(CC(=O)NCCCCc2ccccc2)C(=O)N1Cc1ccccc1` (stereo not drawn)?
NR2E3 ag-1: -22; GalR3 antag: -4

Results for COc1ccc(N=Cc2c(O)[nH]c3ccccc23)cc1 ?
Jurkat NFkB inh: -186; NR2E3 ag-1: -121; 697 NFkB inh: -297; NR2E3 ag-2: -6; GASC-1 inh: 11; GalR3 antag: -1; Jurkat NFkB conf: -32; 697 NFkB conf: -109

How did CCn1cnnc1SCC(=O)c1c(N)n(C2CC2)c(=O)[nH]c1=O do in these assays?
Jurkat NFkB inh: 20; NR2E3 ag-1: -36; 697 NFkB inh: 12; NR2E3 ag-2: 1; GASC-1 inh: -1; GalR3 antag: -2

How did CCOc1ccc2oc(C(=O)Nc3nccs3)c(C)c2c1 do in these assays?
Jurkat NFkB inh: -173; NR2E3 ag-1: -163; 697 NFkB inh: -258; GASC-1 inh: 1; GalR3 antag: 1; Jurkat NFkB conf: -113; 697 NFkB conf: -207

What do the screens show for `COC(=O)c1c(-c2ccccc2OC)sc2ccc(OC)cc12`?
Jurkat NFkB inh: -13; NR2E3 ag-1: -6; 697 NFkB inh: 8; NR2E3 ag-2: 2; GASC-1 inh: -6; GalR3 antag: -4
